According to ChEMBL document CHEMBL4261610, “Structure-activity relationships of pyrazole-4-carbodithioates as antibacterials against methicillin-resistant Staphylococcus aureus” (Bioorg Med Chem Lett, 2018):
In brackets after ≈: the same amount, converted by molar mass. Activity calls are given as the source filed them. The calls are words filed in the database; no cut-off is given here.

How the values were obtained:
Staphylococcus aureus [1] = assay: Antibacterial activity against methicillin-resistant Staphylococcus aureus MW2 after 24 hrs by two-fold broth microdilution method; type: functional; conditions: MW2, 24 h
In short: (§1)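 Read-out is the minimum inhibitory concentration against MRSA strain MW2, expressed in μg/mL.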

[2] = Cytotoxicity against human HKC8 cells after 24 hrs by WST1 assay; type: cell-based; conditions: HKC8, 24 h
In short: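 Human HKC-8 cells were exposed to compound, and cytotoxicity was reported as IC₅₀ in μg/mL.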

[3] = Selectivity index, ratio of IC50 for human HKC8 cells to MIC for methicillin-resistant Staphylococcus aureus MW2; type: toxicity; conditions: read-out: Selectivity Index
In short: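 Ratio of the cytotoxic IC50 in human HKC-8 kidney cells to the MIC against MRSA MW2. Both values are in μg/mL and were measured in this work.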

DNA = assay: Binding affinity to ER04 single stranded DNA (unknown origin) at DNA to compound ratio of 1:2.5 to 1:10 after 20 mins by ESI-MS analysis; type: nucleic-acid assay
dsDNA [4] = assay: Binding affinity to Rt1 double stranded DNA (unknown origin) at DNA to compound ratio of 1:2.5 to 1:10 after 20 mins by ESI-MS analysis; type: nucleic-acid assay
[5] = Inhibition of RNA transcription in cell-free system; type: functional
Staphylococcus aureus [6] = assay: Antibacterial activity against methicillin-resistant Staphylococcus aureus MW2; type: functional; in short: as §1
dsDNA [7] = assay: Binding affinity to Dst double stranded DNA (unknown origin) at DNA to compound ratio of 1:2.5 to 1:10 after 20 mins by ESI-MS analysis; type: nucleic-acid assay
[8] = Inhibition of DNA replication in cell-free system at <640 uM using 5'-flap-dsDNA template/dNTP after 20 mins by helicase-dependent leading strand rolling circle replication assay; type: functional
In short: (§2)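 The cell-free bacterial replication system holds all enzymes, ancillary proteins, nucleotide precursors and DNA template needed to duplicate circular bacterial DNA. Covalent reaction with any component would read out as loss of replication.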

Quadruplex DNA [9] = assay: Binding affinity to G5 quadruplex DNA (unknown origin) at DNA to compound ratio of 1:2.5 to 1:10 after 20 mins by ESI-MS analysis; type: nucleic-acid assay
Quadruplex DNA [10] = assay: Binding affinity to ER03 quadruplex DNA (unknown origin) at DNA to compound ratio of 1:2.5 to 1:10 after 20 mins by ESI-MS analysis; type: nucleic-acid assay
[11] = Inhibition of DNA replication in cell-free system at >160 uM using 5'-flap-primed M13 ssDNA template/dNTP pretreated for 5 mins followed by DNA addition and measured after 20 mins by helicase-independent polymerase3 primer extension-strand displacement rolling circle assay; type: functional; in short: as §2
dsDNA [12] = assay: Binding affinity to D2 double stranded DNA (unknown origin) at DNA to compound ratio of 1:2.5 to 1:10 after 20 mins by ESI-MS analysis; type: nucleic-acid assay
[13] = Binding affinity to RNA oligonucleotide (unknown origin)
In short: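 RNA oligonucleotides were incubated with compound, and adduct formation was examined by ESI mass spectrometry.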

Compound | MIC (Staphylococcus aureus [1]) | IC50 [2] | selectivity ratio [3] | also measured
Cc1nn(-c2ccccc2)c(O)c1C(=S)Sc1cccnc1 | 16 to 32 µg/mL (≈ 48.9 to 97.7 µM) | – | – | –
C=CCSC(=S)c1c(C)nn(-c2ccccc2)c1O | 4 to 8 µg/mL (≈ 13.8 to 27.5 µM) | 16 to 32 µg/mL (≈ 55.1 to 110 µM) | 2 to 4 | –
Cc1nn(-c2ccccc2)c(O)c1C(=S)SCc1ccccc1 | 2 to 4 µg/mL (≈ 5.87 to 11.7 µM) | 32 µg/mL (≈ 94 µM) | 8 to 16 | –
CCCNC(=O)c1c(C)nn(-c2ccccc2)c1O | > 64 µg/mL | – | – | –
CCCSC(=S)c1c(C)nn(-c2ccc(C)cc2)c1O | 4 µg/mL (≈ 13.1 µM) | – | – | –
CCCSC(=S)c1c(C)nn(-c2ccc([N+](=O)[O-])cc2)c1O | 0.5 to 1 µg/mL (≈ 1.48 to 2.96 µM) | 0.5 to 1 µg/mL (≈ 1.48 to 2.96 µM) | 1 | –
CSC(=S)c1c(C)nn(-c2ccccc2)c1O | 16 µg/mL (≈ 60.5 µM) | 16 µg/mL (≈ 60.5 µM) | 1 | –
CCCSC(=S)c1c(C)nn(-c2ccc(Br)cc2)c1O | 1 to 2 µg/mL (≈ 2.69 to 5.39 µM) | – | – | –
CCCOC(=O)c1c(C)nn(-c2ccccc2)c1O | > 64 µg/mL | – | – | –
CCCSC(=S)c1c(-c2ccc(F)cc2)nn(-c2ccccc2)c1O | 1 µg/mL (≈ 2.68 µM) | 4 µg/mL (≈ 10.7 µM) | 4 | –
CCSC(=S)c1c(C)nn(-c2ccccc2)c1O | 8 µg/mL (≈ 28.7 µM) | 8 µg/mL (≈ 28.7 µM) | 1 | –
CCCSC(=S)c1c(-c2ccc(C)cc2)nn(-c2ccccc2)c1O | 1 to 2 µg/mL (≈ 2.71 to 5.43 µM) | 8 µg/mL (≈ 21.7 µM) | 4 to 8 | –
CCCSC(=S)c1c(-c2ccc(Cl)cc2)nn(-c2ccccc2)c1O | 0.5 to 1 µg/mL (≈ 1.29 to 2.57 µM) | 4 µg/mL (≈ 10.3 µM) | 4 to 8 | –
CCCSC(=S)c1c(C)nn(-c2ccc(F)cc2)c1O | 2 to 4 µg/mL (≈ 6.44 to 12.9 µM) | – | – | –
CCCCSC(=S)c1c(C)nn(-c2ccccc2)c1O | 2 to 4 µg/mL (≈ 6.53 to 13.1 µM) | 4 µg/mL (≈ 13.1 µM) | 1 to 2 | –
CCCSC(=S)c1c(-c2ccccc2)nn(-c2ccccc2)c1O | 2 µg/mL (≈ 5.64 µM) | 32 µg/mL (≈ 90.3 µM) | 16 | –
CCCSC(=S)c1c(C)nn(-c2ccc(C#N)cc2)c1O | 2 µg/mL (≈ 6.3 µM) | – | – | –
CCCSC(=S)c1c(-c2ccc(Br)cc2)nn(-c2ccccc2)c1O | 0.5 µg/mL (≈ 1.15 µM) | – | – | –
CCCSC(=S)c1c(C)nn(-c2ccc(Cl)cc2)c1O | 2 to 4 µg/mL (≈ 6.12 to 12.2 µM) | – | – | –
CCCSC(=S)c1c(-c2ccc(C(F)(F)F)cc2)nn(-c2ccccc2)c1O | 32 to 64 µg/mL (≈ 75.7 to 151 µM) | – | – | –
CCCSC(=S)c1c(-c2ccc(C#N)cc2)nn(-c2ccccc2)c1O | 2 µg/mL (≈ 5.27 µM) | – | – | –
CCCSC(=S)c1c(C)nn(-c2ccc(OC)cc2)c1O | 8 µg/mL (≈ 24.8 µM) | – | – | –
CCCNC(=S)c1c(C)nn(-c2ccccc2)c1O | > 64 µg/mL | – | – | –
CCCSC(=S)c1c(-c2ccc([N+](=O)[O-])cc2)nn(-c2ccccc2)c1O | 1 µg/mL (≈ 2.5 µM) | 0.5 µg/mL (≈ 1.25 µM) | 0.5 | –
CCCSC(=S)c1c(-c2ccc(OC)cc2)nn(-c2ccccc2)c1O | 2 µg/mL (≈ 5.2 µM) | 8 µg/mL (≈ 20.8 µM) | 4 | –
CSC(SC)=C1C(=O)N(c2ccccc2)N=C1C | > 64 µg/mL | – | – | –
CCCSC(=S)c1c(C)nn(-c2ccccc2)c1O | 4 µg/mL (≈ 13.7 µM) | 4 µg/mL (≈ 13.7 µM) | 1 | Activity (DNA): inactive; Activity (dsDNA [4]): inactive; inhibition [5]: inactive; MIC (Staphylococcus aureus [6]): 4 µg/mL (≈ 13.7 µM); Activity (dsDNA [7]): inactive; inhibition [8]: inactive; Activity (Quadruplex DNA [9]): inactive; Activity (Quadruplex DNA [10]): inactive; inhibition [11]: Active; Activity (dsDNA [12]): inactive; Activity [13]: inactive
